Experimental data: ChEMBL document CHEMBL1142158, “Antibacterial activity and mechanism of action of a novel anilinouracil-fluoroquinolone hybrid compound” (Antimicrob Agents Chemother, 2007)
The source made the active and inactive calls.

Legend:
Bacillus subtilis [1] = experiment: Antibacterial activity against Bacillus subtilis BD54; assay type: functional
Streptococcus pneumoniae [2] = experiment: Antibacterial activity against penicillin-resistant Streptococcus pneumoniae 700670; assay type: functional
Outline: (§1)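 Streptococci tested by CLSI broth microdilution in Mueller-Hinton broth with 5% defibrinated horse blood, log-phase inoculum at 1 x 10^5 CFU/ml. Incubated 37°C with shaking, 16 to 20 h, in 5% humidified CO2. Compounds at 1% DMSO final. MIC is the lowest concentration without growth by OD600. Quadruplicate; highest MIC reported.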

Staphylococcus aureus [3] = experiment: Antibacterial activity against Staphylococcus aureus Smith 13709; assay type: functional
Outline: (§2)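 Broth microdilution per CLSI with modified incubation. Log-phase cultures in cation-adjusted Mueller-Hinton broth, seeded at 1 x 10^5 CFU/ml. Compounds from DMSO stocks, 1% DMSO final. Incubated 37°C, 16 to 20 h, shaken. Growth read as OD600. MIC is the lowest concentration with no apparent growth. Run in quadruplicate; highest value reported.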

Escherichia coli [4] = experiment: Antibacterial activity against Escherichia coli J53; assay type: functional
Enterococcus faecium [5] = experiment: Antibacterial activity against Enterococcus faecium 19434; assay type: functional; outline: as §2
Enterococcus faecalis [6] = experiment: Antibacterial activity against vancomycin-resistant Enterococcus faecalis 51575; assay type: functional; outline: as §2
Klebsiella pneumoniae = experiment: Antibacterial activity against Klebsiella pneumoniae 5657; assay type: functional
Pseudomonas aeruginosa = experiment: Antibacterial activity against Pseudomonas aeruginosa 27853; assay type: functional
Bacillus cereus [7] = experiment: Antibacterial activity against Bacillus cereus 6464; assay type: functional
Streptococcus pneumoniae [8] = experiment: Antibacterial activity against penicillin-resistant Streptococcus pneumoniae 700674; assay type: functional; outline: as §1
Bacillus thuringiensis [9] = experiment: Antibacterial activity against Bacillus thuringiensis 10792; assay type: functional
Bacillus cereus [10] = experiment: Antibacterial activity against Bacillus cereus 4342; assay type: functional
Staphylococcus aureus [11] = experiment: Antibacterial activity against HB-EMAU-resistant and ciprofloxacin-resistant Staphylococcus aureus Smith; assay type: functional; outline: as §2
Streptococcus pneumoniae [12] = experiment: Antibacterial activity against penicillin-resistant Streptococcus pneumoniae 700671; assay type: functional; outline: as §1
Staphylococcus aureus [13] = experiment: Antibacterial activity against methicillin-resistant Staphylococcus aureus 1123; assay type: functional; outline: as §2
Staphylococcus aureus [14] = experiment: Antibacterial activity against mupirocin-resistant Staphylococcus aureus 777; assay type: functional; outline: as §2
Staphylococcus aureus [15] = experiment: Antibacterial activity against HB-EMAU-resistant Staphylococcus aureus Smith; assay type: functional; outline: as §2
Streptococcus pneumoniae [16] = experiment: Antibacterial activity against Streptococcus pneumoniae 49619; assay type: functional; outline: as §1
Streptococcus pneumoniae [17] = experiment: Antibacterial activity against penicillin-resistant Streptococcus pneumoniae 700673; assay type: functional; outline: as §1
Enterococcus faecalis [18] = experiment: Antibacterial activity against vancomycin-resistant Enterococcus faecalis 51299; assay type: functional; outline: as §2
[19] = system: Stenotrophomonas maltophilia; experiment: Antibacterial activity against Stenotrophomonas maltophilia 13637; assay type: functional
[20] = Inhibition of Bacillus subtilis gyrase
Staphylococcus aureus [21] = experiment: Antibacterial activity against mupirocin-sensitive Staphylococcus aureus 2529; assay type: functional
[22] = Inhibition of Bacillus subtilis topoisomerase 4
Bacillus thuringiensis [23] = experiment: Antibacterial activity against Bacillus thuringiensis 33679; assay type: functional
Enterococcus faecium [24] = experiment: Antibacterial activity against vancomycin-resistant Enterococcus faecium B42762; assay type: functional; outline: as §2
Staphylococcus aureus [25] = experiment: Antibacterial activity against Staphylococcus aureus 1081; assay type: functional; outline: as §2
Streptococcus pyogenes = experiment: Antibacterial activity against Streptococcus pyogenes 12344; assay type: functional
Staphylococcus aureus [26] = experiment: Antibacterial activity against methicillin-resistant Staphylococcus aureus 1132; assay type: functional; outline: as §2
Staphylococcus aureus [27] = experiment: Antibacterial activity against ciprofloxacin-resistant Staphylococcus aureus Smith; assay type: functional; outline: as §2
Staphylococcus aureus [28] = experiment: Antibacterial activity against Staphylococcus aureus 25923; assay type: functional; outline: as §2
[29] = Cytotoxicity against human MRC5 cells; assay type: cell-based
Outline: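 MRC-5 human diploid fibroblasts, 4 x 10^3 cells per well, exposed to compound from DMSO stock (final 1%) in minimal essential medium with 10% fetal calf serum for 72 h at 37°C beside a DMSO-only control.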

Bacillus subtilis [30] = experiment: Inhibition of protein synthesis in Bacillus subtilis BD54; assay type: functional, organism-based
Outline: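 Log-phase B. subtilis BD54 in C plus 50 medium; compound in DMSO (5x or 1x MIC) and L-[4,5-3H]leucine added together at time zero; samples taken at intervals. Protein synthesis measured as TCA-precipitable radioactivity, compared with diluent-control incorporation.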

Enterococcus faecalis [31] = experiment: Antibacterial activity against Enterococcus faecalis 29212; assay type: functional; outline: as §2
Staphylococcus aureus [32] = experiment: Antibacterial activity against Staphylococcus aureus Smith in presence of 10% FCS; assay type: functional
Staphylococcus aureus [33] = experiment: Antibacterial activity against methicillin-resistant Staphylococcus aureus 1094; assay type: functional; outline: as §2
Enterococcus faecium [34] = experiment: Antibacterial activity against vancomycin-resistant Enterococcus faecium 1644; assay type: functional; outline: as §2
Enterococcus faecalis [35] = experiment: Antibacterial activity against vancomycin-resistant Enterococcus faecalis 700802; assay type: functional; outline: as §2
Streptococcus pneumoniae [36] = experiment: Antibacterial activity against penicillin-resistant Streptococcus pneumoniae 700677; assay type: functional; outline: as §1
Staphylococcus aureus [37] = experiment: Antibacterial activity against methicillin-resistant Staphylococcus aureus B42876; assay type: functional; outline: as §2
Bacillus subtilis [38] = experiment: Inhibition of DNA synthesis in Bacillus subtilis BD54; assay type: functional, organism-based
Outline: (§3)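 B. subtilis BD54 grown to log phase in C plus 50 medium; compound in DMSO added with [8-3H]adenine at time zero, at 5x or 1x MIC; samples over time. DNA = alkali-insensitive TCA-insoluble label; RNA = total TCA-insoluble minus DNA. Effect judged against diluent-control incorporation.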

Bacillus anthracis = experiment: Antibacterial activity against Bacillus anthracis Sterne; assay type: functional
Bacillus subtilis [39] = experiment: Inhibition of RNA synthesis in Bacillus subtilis BD54; assay type: functional, organism-based; outline: as §3
[40] = target: T1, DNA polymerase subunit gamma-1 (Homo sapiens, UniProt P54098); experiment: Inhibition of human DNA polymerase gamma
T1 sequence (P54098 whole entry): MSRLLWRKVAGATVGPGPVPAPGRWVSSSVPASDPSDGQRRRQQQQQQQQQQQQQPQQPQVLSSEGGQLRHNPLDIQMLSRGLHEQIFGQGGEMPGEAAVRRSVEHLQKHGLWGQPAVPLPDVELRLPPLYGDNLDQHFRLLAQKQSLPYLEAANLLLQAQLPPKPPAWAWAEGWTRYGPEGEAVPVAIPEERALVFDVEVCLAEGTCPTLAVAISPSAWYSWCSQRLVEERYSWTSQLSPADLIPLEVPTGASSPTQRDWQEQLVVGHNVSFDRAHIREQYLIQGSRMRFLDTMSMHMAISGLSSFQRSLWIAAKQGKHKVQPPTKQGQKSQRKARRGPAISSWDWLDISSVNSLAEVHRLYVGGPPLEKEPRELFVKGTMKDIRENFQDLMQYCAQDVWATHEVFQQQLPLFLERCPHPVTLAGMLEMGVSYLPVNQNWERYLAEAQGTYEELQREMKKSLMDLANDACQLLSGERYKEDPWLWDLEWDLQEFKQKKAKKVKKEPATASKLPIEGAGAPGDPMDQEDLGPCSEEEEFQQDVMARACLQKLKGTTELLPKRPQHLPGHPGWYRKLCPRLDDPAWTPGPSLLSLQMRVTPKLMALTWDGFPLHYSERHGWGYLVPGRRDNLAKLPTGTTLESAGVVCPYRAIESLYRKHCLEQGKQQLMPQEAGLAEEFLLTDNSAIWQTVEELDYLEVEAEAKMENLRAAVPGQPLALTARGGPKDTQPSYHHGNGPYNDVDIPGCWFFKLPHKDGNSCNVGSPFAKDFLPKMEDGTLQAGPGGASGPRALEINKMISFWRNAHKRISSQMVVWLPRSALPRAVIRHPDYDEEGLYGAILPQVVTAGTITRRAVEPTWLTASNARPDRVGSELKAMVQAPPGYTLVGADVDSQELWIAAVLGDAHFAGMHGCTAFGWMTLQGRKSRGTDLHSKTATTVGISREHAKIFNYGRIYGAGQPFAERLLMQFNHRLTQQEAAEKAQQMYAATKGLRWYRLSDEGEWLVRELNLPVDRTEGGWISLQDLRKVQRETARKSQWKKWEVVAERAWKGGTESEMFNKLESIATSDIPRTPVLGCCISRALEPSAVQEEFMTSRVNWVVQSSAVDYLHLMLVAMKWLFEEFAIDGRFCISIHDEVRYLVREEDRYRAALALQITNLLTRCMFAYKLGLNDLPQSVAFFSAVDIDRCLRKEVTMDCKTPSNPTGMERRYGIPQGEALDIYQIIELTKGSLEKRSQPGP
Outline: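 Calf thymus pol alpha or human pol gamma, 0.025 to 0.06 U, added to compound dilutions in reaction mixture; 25 min at 37°C; stopped with ice-cold 10% TCA/10 mM pyrophosphate; precipitated [3H]DNA collected on filters and counted. Ki values for dGTP-competitive inhibitors obtained by truncated assay lacking dGTP.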

Enterococcus faecium [41] = experiment: Antibacterial activity against vancomycin and linezolid-resistant Enterococcus faecium F118; assay type: functional; outline: as §2
Escherichia coli [42] = experiment: Antibacterial activity against ciprofloxacin-resistant Escherichia coli XL1-Blue; assay type: functional; outline: as §2

CCc1cc(Nc2cc(=O)n(CCCCO)c(=O)[nH]2)ccc1C
1.25 µg/mL: MIC (Bacillus subtilis [1]) | MIC (Bacillus cereus [7]) | MIC (Bacillus thuringiensis [9]) | MIC (Bacillus cereus [10]) | MIC (Streptococcus pyogenes)
inactive: Activity (Bacillus subtilis [30]) | Activity (Bacillus subtilis [39])
5 µg/mL: MIC (Streptococcus pneumoniae [2]) | MIC (Staphylococcus aureus [3]) | MIC (Enterococcus faecium [5]) | MIC (Enterococcus faecalis [6]) | MIC (Streptococcus pneumoniae [8]) | MIC (Staphylococcus aureus [13]) | MIC (Enterococcus faecalis [18]) | MIC (Enterococcus faecium [24]) | MIC (Staphylococcus aureus [25]) | MIC (Staphylococcus aureus [26]) | MIC (Staphylococcus aureus [27]) | MIC (Staphylococcus aureus [28]) | MIC (Enterococcus faecalis [31]) | MIC (Staphylococcus aureus [33]) | MIC (Enterococcus faecalis [35]) | MIC (Staphylococcus aureus [37])
active: Activity (Bacillus subtilis [38])
20 µg/mL: MIC (Staphylococcus aureus [21]) | MIC (Staphylococcus aureus [32])
> 1010 µM: Ki [40]
2.5 µg/mL: MIC (Streptococcus pneumoniae [12]) | MIC (Streptococcus pneumoniae [16]) | MIC (Streptococcus pneumoniae [17]) | MIC (Bacillus thuringiensis [23]) | MIC (Enterococcus faecium [34]) | MIC (Streptococcus pneumoniae [36]) | MIC (Bacillus anthracis)
10 µg/mL: MIC (Staphylococcus aureus [14]) | MIC (Enterococcus faecium [41])
46 µg/mL: CC50 [29]
> 80 µg/mL: MIC (Escherichia coli [4]) | MIC (Klebsiella pneumoniae) | MIC (Pseudomonas aeruginosa) | MIC (Staphylococcus aureus [11]) | MIC (Staphylococcus aureus [15]) | MIC [19] | MIC (Escherichia coli [42])
> 500 µM: IC50 [20] | IC50 [22]

CCn1cc(C(=O)O)c(=O)c2ccc(C)nc21 [NALIDIXIC ACID]
1090 µM: IC50 [22]
149 µM: IC50 [20]
